Test results published in PMC3609949 (Journal of the American Chemical Society, 2013).
Where a SMILES comes first, the peptide text is derived from it. The star is where a group is joined. X1 = CC[C@@]1(OC(=O)CCCS*)C(=O)OCc2c1cc1n(c2=O)Cc2cc3ccccc3nc2-1

Assay: TEM imaging of self-assembled nanostructures in water
Format: physicochemical
Details: 50 μM in water, stained with 2% uranyl acetate
How it was run: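 Negative-stain TEM using 2% aqueous uranyl acetate to enhance contrast. Most stained samples were imaged at 50 μM. Some other images were taken at 1 mM, and one panel is listed at both 50 μM and 100 μM. Filament widths are given as value ± spread.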

## CC[C@H](C)[C@H](NC(=O)[C@H](CCC(N)=O)NC(=O)[C@@H](NC(=O)CNC(=O)[C@H](CSSCCCC(=O)O[C@]1(CC)C(=O)OCc2c1cc1n(c2=O)Cc2cc3ccccc3nc2-1)NC(C)=O)C(C)C)C(=O)N[C@H](C(=O)N[C@@H](Cc1ccc(O)cc1)C(=O)N[C@@H](CCCCN)C(=O)N[C@@H](CCCCN)C(N)=O)C(C)C [mCPT-buSS-Tau] (Ac-C(X1)GVQIVYKK-NH2; N-terminus and C-terminus assumed)
  width of self-assembled filaments/nanotubes: 6.7 ± 1 nm
